Columns and labels:
[1] = Mutagenicity in Salmonella typhimurium TA98 at 5 to 500 ug/plate in presence of s9 mix by Ames test; type: toxicity, subcellular; conditions: salmonella enterica subsp. enterica serovar typhimurium
Summary of the method: (§1)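 Plate incorporation method at 5, 50 and 500 μg/plate, with and without S9 activation. At least three plates per dose, incubated 72 h at 37 °C, revertants counted. Mean revertants compared with vehicle and positive controls.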

Bel-7402 = assay: Antiproliferative activity against human Bel7402 cells after 96 hrs by MTT assay; type: functional, cell-based; conditions: Bel-7402, 96 h
NCI-H460 = assay: Antiproliferative activity against human NCI-H460 cells after 96 hrs by MTT assay; type: functional, cell-based; conditions: NCI-H460, 96 h
[2] = Mutagenicity in Salmonella typhimurium TA97 at 5 to 500 ug/plate in presence of s9 mix by Ames test; type: toxicity, subcellular; conditions: salmonella enterica subsp. enterica serovar typhimurium; summary of the method: as §1
HCT-116 [3] = assay: Induction of apoptosis in human HCT116 cells assessed as necrotic cells at 20 nM after 48 hrs by Annexin V-FITC/propidium iodide staining-based flow cytometric analysis (reference value: 5.23%); type: functional
HCT-116 [4] = assay: Antiproliferative activity against human HCT116 cells after 96 hrs by MTT assay; type: functional, cell-based; conditions: HCT-116, 96 h
HCT-116 [5] = assay: Induction of apoptosis in human HCT116 cells assessed as early apoptotic cells at 20 nM after 48 hrs by Annexin V-FITC/propidium iodide staining-based flow cytometric analysis (reference value: 1.33%); type: functional
Huh-7 = assay: Antiproliferative activity against human HuH7 cells after 96 hrs by MTT assay; type: functional, cell-based; conditions: Huh-7, 96 h
[6] = AUC (0 to t) in ICR mouse at 3 mg/kg, iv measured after 0.033 to 24 hrs by LC/MS/MS analysis; type: ADME, organism-based; design: dose 3 mg/kg, time upper 24 hr, time lower 0.033 hr, route intravenous; conditions: in vivo
Summary of the method: (§2)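 ICR mice; iv 3 mg/kg in 10% DMSO/saline (3 mice/group), blood at 0.033, 0.083, 0.25, 0.5, 1, 2, 4, 8, 12, 24 h; po 30 mg/kg as 0.5% cmc/0.3% Tween 80 suspension (5 mice/group), blood at 0.083–24 h. Plasma extracted with acetonitrile, LC/MS/MS; parameters by noncompartmental analysis.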

HepG2 = assay: Antiproliferative activity against human HepG2 cells after 96 hrs by MTT assay; type: functional, cell-based; conditions: HepG2, 96 h
[7] = Apparent volume of distribution in ICR mouse at 3 mg/kg, iv measured after 0.033 to 24 hrs by LC/MS/MS analysis; type: ADME, organism-based; conditions: in vivo, read-out: Vz; summary of the method: as §2
Capan-2 = assay: Antiproliferative activity against human Capan2 cells after 96 hrs by MTT assay; type: functional, cell-based; conditions: Capan-2, 96 h
HCT-116 [8] = assay: Induction of apoptosis in human HCT116 cells assessed as late apoptotic cells at 20 nM after 48 hrs by Annexin V-FITC/propidium iodide staining-based flow cytometric analysis (reference value: 3.87%); type: functional
Histone deacetylase 2 = Histone deacetylase 2 (Homo sapiens, UniProt Q92769); assay: Inhibition of recombinant human full length HDAC2 expressed in baculovirus infected Sf9 insect cells using Ac-peptide as substrate preincubated for 15 mins followed by substrate addition and measured after 1 hr
Histone deacetylase 2, sequence (Q92769 whole entry, canonical isoform): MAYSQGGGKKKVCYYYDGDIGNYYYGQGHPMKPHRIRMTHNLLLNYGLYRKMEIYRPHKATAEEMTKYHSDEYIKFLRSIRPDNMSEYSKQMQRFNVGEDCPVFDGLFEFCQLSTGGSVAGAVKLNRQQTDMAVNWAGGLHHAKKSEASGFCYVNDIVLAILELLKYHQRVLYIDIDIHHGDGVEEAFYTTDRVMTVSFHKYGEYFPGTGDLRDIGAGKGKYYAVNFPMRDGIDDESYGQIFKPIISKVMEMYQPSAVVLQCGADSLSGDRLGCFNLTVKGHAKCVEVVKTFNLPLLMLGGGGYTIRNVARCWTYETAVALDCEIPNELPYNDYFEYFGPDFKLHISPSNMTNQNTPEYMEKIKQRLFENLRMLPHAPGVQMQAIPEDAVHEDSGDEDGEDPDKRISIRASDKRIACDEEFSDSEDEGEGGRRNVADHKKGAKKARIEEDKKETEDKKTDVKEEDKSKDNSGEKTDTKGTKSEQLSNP
Summary of the method: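 Recombinant HDAC isoforms mixed with serially diluted compound in assay buffer for 15 min at room temperature. Ac-peptide substrate then added and incubated 1 h at room temperature. Signal read on a plate reader; IC50 by curve fitting.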

[9] = Tmax in ICR mouse at 30 mg/kg, po measured after 0.083 to 24 hrs by LC/MS/MS analysis; type: ADME, organism-based; conditions: in vivo
Summary of the method: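 Male-unspecified ICR mice, 3 per group iv (3 mg/kg in 10% DMSO/saline) and 5 per group po (30 mg/kg in 0.5% cmc/0.3% Tween 80). Blood sampled 0.033 (iv) or 0.083 (po) to 24 h. Plasma extracted with acetonitrile, analysed by LC/MS/MS; noncompartmental analysis.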

[10] = AUC (0 to infinity) in ICR mouse at 30 mg/kg, po measured after 0.083 to 24 hrs by LC/MS/MS analysis; type: ADME, organism-based; design: dose 30 mg/kg, time infinity, route oral; conditions: in vivo; summary of the method: as §2
[11] = molecular target: Phosphatidylinositol 4,5-bisphosphate 3-kinase catalytic subunit beta isoform (Homo sapiens, UniProt P42338); assay: Inhibition of recombinant human PIK3CB using PIP2 as substrate incubated for 1 hr by ADP-glo assay
Phosphatidylinositol 4,5-bisphosphate 3-kinase catalytic subunit beta isoform, sequence (P42338 whole entry, canonical isoform): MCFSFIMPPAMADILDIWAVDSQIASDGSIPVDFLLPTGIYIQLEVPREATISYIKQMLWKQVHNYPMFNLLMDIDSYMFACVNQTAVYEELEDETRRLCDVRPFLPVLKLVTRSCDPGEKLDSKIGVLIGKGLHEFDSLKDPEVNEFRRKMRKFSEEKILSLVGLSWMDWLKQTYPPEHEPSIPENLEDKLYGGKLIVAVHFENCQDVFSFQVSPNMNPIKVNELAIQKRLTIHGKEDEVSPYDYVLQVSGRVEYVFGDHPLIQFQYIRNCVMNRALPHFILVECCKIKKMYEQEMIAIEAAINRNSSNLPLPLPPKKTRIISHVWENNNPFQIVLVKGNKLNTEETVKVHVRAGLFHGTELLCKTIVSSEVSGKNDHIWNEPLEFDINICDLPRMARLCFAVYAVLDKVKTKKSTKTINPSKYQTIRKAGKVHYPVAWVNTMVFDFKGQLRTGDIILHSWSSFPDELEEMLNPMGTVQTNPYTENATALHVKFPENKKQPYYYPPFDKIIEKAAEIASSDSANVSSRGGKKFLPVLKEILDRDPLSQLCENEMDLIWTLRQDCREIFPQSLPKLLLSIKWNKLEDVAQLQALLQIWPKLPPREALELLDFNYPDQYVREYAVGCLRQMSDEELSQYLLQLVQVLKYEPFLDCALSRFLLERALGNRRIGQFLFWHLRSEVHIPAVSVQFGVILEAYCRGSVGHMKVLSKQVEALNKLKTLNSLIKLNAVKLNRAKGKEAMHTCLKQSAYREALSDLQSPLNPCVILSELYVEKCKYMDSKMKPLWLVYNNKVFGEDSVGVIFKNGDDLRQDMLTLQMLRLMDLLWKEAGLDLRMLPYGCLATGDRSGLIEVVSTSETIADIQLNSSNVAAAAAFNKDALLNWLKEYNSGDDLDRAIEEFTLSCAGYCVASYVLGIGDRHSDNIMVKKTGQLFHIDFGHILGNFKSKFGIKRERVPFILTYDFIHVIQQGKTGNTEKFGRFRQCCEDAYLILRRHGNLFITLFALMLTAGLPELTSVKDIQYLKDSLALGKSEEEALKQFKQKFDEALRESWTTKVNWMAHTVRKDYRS
Summary of the method: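 Recombinant PI3Kβ, -γ or -δ, serially diluted compound, PIP2 substrate and ATP combined in kinase buffer. Incubated 1 h at room temperature in the dark, then stopped with ADP-Glo reagent. Luminescence read after kinase detection reagent; IC50 by curve fitting.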

[12] = AUC (0 to t) in ICR mouse at 30 mg/kg, po measured after 0.083 to 24 hrs by LC/MS/MS analysis; type: ADME, organism-based; design: time upper 24 hr, dose 30 mg/kg, time lower 0.083 hr, route oral; conditions: in vivo; summary of the method: as §2
HCT-116 [13] = assay: Induction of apoptosis in human HCT116 cells assessed as early apoptotic cells at 500 nM after 48 hrs by Annexin V-FITC/propidium iodide staining-based flow cytometric analysis (reference value: 1.33%); type: functional
HCT-116 [14] = assay: Induction of apoptosis in human HCT116 cells assessed as necrotic cells at 100 nM after 48 hrs by Annexin V-FITC/propidium iodide staining-based flow cytometric analysis (reference value: 5.23%); type: functional
[15] = Mutagenicity in Salmonella typhimurium TA97 at 5 to 500 ug/plate in absence of s9 mix by Ames test; type: toxicity; conditions: salmonella enterica subsp. enterica serovar typhimurium; summary of the method: as §1
HGC-27 = assay: Antiproliferative activity against human HGC27 cells after 96 hrs by MTT assay; type: functional, cell-based; conditions: HGC-27, 96 h
[16] = Cmax in ICR mouse at 30 mg/kg, po measured after 0.083 to 24 hrs by LC/MS/MS analysis; type: ADME, organism-based; design: dose 30 mg/kg, route oral; conditions: in vivo; summary of the method: as §2
SW1990 = assay: Antiproliferative activity against human SW1990 cells after 96 hrs by MTT assay; type: functional, cell-based; conditions: SW1990, 96 h
HCT-116 [17] = assay: Induction of apoptosis in human HCT116 cells assessed as necrotic cells at 500 nM after 48 hrs by Annexin V-FITC/propidium iodide staining-based flow cytometric analysis (reference value: 5.23%); type: functional
[18] = AUC (0 to infinity) in ICR mouse at 3 mg/kg, iv measured after 0.033 to 24 hrs by LC/MS/MS analysis; type: ADME, organism-based; design: dose 3 mg/kg, time infinity, route intravenous; conditions: in vivo; summary of the method: as §2
[19] = Mutagenicity in Salmonella typhimurium TA98 at 5 to 500 ug/plate in absence of s9 mix by Ames test; type: toxicity; conditions: salmonella enterica subsp. enterica serovar typhimurium; summary of the method: as §1
U-87 MG = assay: Antiproliferative activity against human U87 cells after 96 hrs by MTT assay; type: functional, cell-based, U-87MG ATCC
[20] = Mutagenicity in Salmonella typhimurium TA102 at 5 to 500 ug/plate in presence of s9 mix by Ames test; type: toxicity, subcellular; conditions: salmonella enterica subsp. enterica serovar typhimurium; summary of the method: as §1
HCT-116 [21] = assay: Induction of apoptosis in human HCT116 cells assessed as live cells at 100 nM after 48 hrs by Annexin V-FITC/propidium iodide staining-based flow cytometric analysis (reference value: 89.6%); type: functional
[22] = molecular target: Voltage-gated inwardly rectifying potassium channel KCNH2 (Homo sapiens, UniProt Q12809); assay: Inhibition of human ERG stably expressed in CHO cells by whole cell patch clamp method; type: cell-based
Voltage-gated inwardly rectifying potassium channel KCNH2, sequence (Q12809 whole entry): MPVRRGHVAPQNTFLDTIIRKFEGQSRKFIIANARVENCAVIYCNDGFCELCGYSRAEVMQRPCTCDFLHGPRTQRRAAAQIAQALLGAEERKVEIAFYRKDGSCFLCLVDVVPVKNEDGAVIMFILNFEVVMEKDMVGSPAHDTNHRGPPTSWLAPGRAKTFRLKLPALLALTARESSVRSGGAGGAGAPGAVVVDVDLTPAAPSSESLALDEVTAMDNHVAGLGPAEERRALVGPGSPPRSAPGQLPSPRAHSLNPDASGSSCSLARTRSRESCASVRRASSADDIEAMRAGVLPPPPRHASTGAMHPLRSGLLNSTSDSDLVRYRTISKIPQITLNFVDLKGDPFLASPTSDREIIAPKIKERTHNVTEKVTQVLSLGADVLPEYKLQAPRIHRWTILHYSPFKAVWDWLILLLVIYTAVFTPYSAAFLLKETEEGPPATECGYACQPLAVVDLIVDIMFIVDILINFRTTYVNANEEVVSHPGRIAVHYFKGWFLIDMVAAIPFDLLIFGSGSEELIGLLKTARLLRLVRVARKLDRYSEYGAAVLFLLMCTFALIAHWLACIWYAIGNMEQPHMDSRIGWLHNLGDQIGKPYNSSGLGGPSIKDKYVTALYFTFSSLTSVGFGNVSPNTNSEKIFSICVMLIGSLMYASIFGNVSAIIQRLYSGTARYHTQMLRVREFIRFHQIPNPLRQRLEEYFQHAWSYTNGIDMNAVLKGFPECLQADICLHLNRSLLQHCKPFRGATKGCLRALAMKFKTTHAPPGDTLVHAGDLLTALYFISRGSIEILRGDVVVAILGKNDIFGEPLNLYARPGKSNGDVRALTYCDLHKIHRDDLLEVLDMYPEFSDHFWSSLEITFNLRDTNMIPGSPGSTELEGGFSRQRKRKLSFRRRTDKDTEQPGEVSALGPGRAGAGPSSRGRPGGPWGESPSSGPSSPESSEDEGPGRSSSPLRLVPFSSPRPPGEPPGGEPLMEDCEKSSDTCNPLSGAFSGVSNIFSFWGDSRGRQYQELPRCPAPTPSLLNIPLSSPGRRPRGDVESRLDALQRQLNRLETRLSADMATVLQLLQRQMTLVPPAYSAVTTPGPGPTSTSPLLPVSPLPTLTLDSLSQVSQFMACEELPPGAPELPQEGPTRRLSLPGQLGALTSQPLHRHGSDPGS
Summary of the method: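 CHO cells stably expressing hERG, grown in F-12 (Ham)/GlutaMAX with 10% FBS, penicillin G, blasticidin S and hygromycin B. Expression induced with 1 μg/mL doxycycline, cells cultured 24 h, then recorded by whole-cell patch clamp.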

Row | Compound | Activity [1] | IC50 (Bel-7402) [nM] | IC50 (NCI-H460) [nM] | Activity [2] | Activity (HCT-116 [3]) [%] | IC50 (HCT-116 [4]) [nM] | IC90 (HCT-116 [4]) [nM] | Activity (HCT-116 [5]) [%] | IC50 (Huh-7) [nM] | AUC(0-t) [6] [ng·h/mL] | IC50 (HepG2) [nM] | Vd [7] [L/kg] | IC50 (Capan-2) [nM] | Activity (HCT-116 [8]) [%] | IC50 (Histone deacetylase 2) [nM] | Tmax [9] [h] | IC50 [11] [nM] | AUC(0-t) [12] [ng·h/mL] | Activity (HCT-116 [13]) [%] | Activity (HCT-116 [14]) [%] | further results
1 | COc1ncc(-c2cc(OCCCCCCC(=O)NO)c3ncnc(C)c3c2)cc1F | Non-Toxic | 5200 | 3000 | Non-Toxic | 4.1 | 150 | 48000 | 1.83 | 2500 | 551 | 1100 | 2.57 | 430 | 5.48 | 3 | 0.3 | 101 | 230 | 18.2 | 4.64 | AUC(0-inf) ([10]; ICR): 274 ng·h/mL; Activity [15]: Non-Toxic; IC50 (HGC-27): 110 nM; Cmax [16]: 143 ng/mL; IC50 (SW1990): 900 nM; Activity (HCT-116 [17]): 3.64%; AUC(0-inf) ([18]; ICR): 558 ng·h/mL; Activity [19]: Non-Toxic; IC50 (U-87 MG): 3200 nM; Activity [20]: Non-Toxic; Activity (HCT-116 [21]): 80.8%; IC50 [22]: > 30000 nM
2 | COc1ccc(-c2cc(OCCN(C)c3ncc(C(=O)NO)cn3)c3ncnc(C)c3c2)cn1 | Non-Toxic | 1600 | 2700 | Non-Toxic | 5.97 | 7 | 2800 | 4.53 | 240 | 133 | 76 | 50 | 270 | 5.89 | 3.4 | 1.8 | 279 | 23.1 | 29.1 | 2.99 | AUC [10]: 51.4 ng·h/mL; Activity [15]: Non-Toxic; IC50 (HGC-27): 14 nM; Cmax [16]: 9.39 ng/mL; IC50 (SW1990): 230 nM; Activity (HCT-116 [17]): 2.82%; AUC [18]: 143 ng·h/mL; Activity [19]: Non-Toxic; IC50 (U-87 MG): 340 nM; Activity [20]: Non-Toxic; Activity (HCT-116 [21]): 70.2%; IC50 [22]: > 30000 nM

Source: ChEMBL document CHEMBL4311940, “Design, Synthesis, and Biological Evaluation of 4-Methyl Quinazoline Derivatives as Anticancer Agents Simultaneously Targeting Phosphoinositide 3-Kinases and Histone Deacetylases” (J Med Chem, 2019)
